# Hits are enriched below; roughly 2.8% of the tested compounds scored in any of these assays.
# NPY Y2 blocker: NPY-Y2 receptor antagonists, primary screen, cell-based; Neuropeptide Y receptor type 2 (Homo sapiens), P49146; 140,000 tested, 0.99% active; inhibition, % at 2.7 µM; AID 793, 2007; NPY-Y2 expressing cells, antagonist mode;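 note: 0% = vehicle with agonist challenge and 100% = reference antagonist with challenge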
# NPY2 pot ag: NPY-Y2 potentiators or agonists, primary screen, cell-based | Neuropeptide Y receptor type 2 (Homo sapiens), P49146 | cells expressing NPY-Y2, potentiator/agonist read-out | activation, % at 3.6 µM | 220,000 tested, 0.45% active | AID 1359, 2008; in the data active = activation above about 27%;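 note: cells stimulated with NPY near EC25 plus isoproterenol at EC100; 0% = vehicle plus submaximal agonist and 100% = vehicle plus saturating agonist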
# EP2 modulator: EP2 receptor modulators, cAMP readout, primary screen, cell-based, HTRF cAMP, PGE2 stimulation. Prostaglandin E2 receptor EP2 subtype (Homo sapiens), P43116. EP2-expressing cells, cAMP HTRF FRET, PGE2 co-stimulation. induction, % at 25 µM. 260,000 tested, 0.83% active;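 active = compounds whose cAMP rise, as percent of the full-agonist control response, exceeds 60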;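 note: rat C6 glioma line stably carrying human EP2 under a CMV promoter; the protocol text gives 20 µM as final concentration; 100% = response of wells given 1 µM PGE2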
# Target sequence (P43116 whole entry, looked up): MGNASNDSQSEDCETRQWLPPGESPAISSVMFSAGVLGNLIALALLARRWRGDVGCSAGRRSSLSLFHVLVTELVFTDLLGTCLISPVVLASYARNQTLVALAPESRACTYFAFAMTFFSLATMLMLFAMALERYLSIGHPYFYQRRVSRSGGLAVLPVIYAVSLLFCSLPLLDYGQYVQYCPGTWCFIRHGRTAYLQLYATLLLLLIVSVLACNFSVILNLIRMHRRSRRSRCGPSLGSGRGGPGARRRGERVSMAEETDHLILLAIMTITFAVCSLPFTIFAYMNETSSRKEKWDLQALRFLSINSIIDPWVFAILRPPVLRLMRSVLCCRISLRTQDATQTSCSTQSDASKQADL
# NPY Y1 blocker: NPY-Y1 receptor antagonists, primary screen, cell-based. inhibition, % at 3.6 µM. Neuropeptide Y receptor type 1 (Homo sapiens), P25929. HEK293-CNG Y1 cells, membrane potential fluorescence; NPY at EC95, then isoproterenol. AID 1040, 2008. 200,000 tested, 1% active;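 active = inhibition above the campaign mean inhibition of all tested compounds plus 3 SD, cut at about 20% in these data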;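 note: 0% = DMSO wells given NPY plus isoproterenol and 100% = isoproterenol alone without NPY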
# Target sequence (P25929 whole entry, looked up): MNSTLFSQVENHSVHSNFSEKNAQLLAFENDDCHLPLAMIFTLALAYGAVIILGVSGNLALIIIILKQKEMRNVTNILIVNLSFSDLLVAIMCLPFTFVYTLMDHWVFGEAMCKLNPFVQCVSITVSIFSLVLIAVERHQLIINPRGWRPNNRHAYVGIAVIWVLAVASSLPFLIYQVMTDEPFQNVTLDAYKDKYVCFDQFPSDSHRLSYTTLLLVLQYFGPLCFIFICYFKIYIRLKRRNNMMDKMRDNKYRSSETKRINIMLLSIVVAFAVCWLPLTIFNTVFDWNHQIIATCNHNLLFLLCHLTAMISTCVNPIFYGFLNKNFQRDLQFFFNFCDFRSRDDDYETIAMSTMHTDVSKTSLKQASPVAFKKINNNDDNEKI
#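 Material: HEK293 cells co-expressing NPY Y1 receptor and cyclic-nucleotide gated channel. Timing: compound incubation 1 h at room temperature, readout 45 min post-stimulation. Signal: fluorescence, membrane potential probe.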
# NPY-Y1 PAM-ag: NPY-Y1 receptor potentiators or agonists, primary screen, cell-based. Neuropeptide Y receptor type 1 (Homo sapiens), P25929. NPY-Y1 expressing cells, potentiator/agonist activation. activation, % at 3.6 µM. 220,000 tested, 0.37% active. AID 1304, 2008; in the data active = activation above about 33%, passing the limit was not always enough;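 note: cells stimulated with NPY at EC10 then isoproterenol at EC100; 0% = low agonist plus stimulus and 100% = saturating agonist plus stimulus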
# PGE2 EP2 inh: human EP2 receptor antagonists, primary screen, TR-FRET cAMP, C6 glioma cells. C6 glioma cells expressing human EP2; cells stimulated with saturating PGE2. inhibition, % at 25 µM. 260,000 tested, 0.52% active;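 active = percent inhibition above 40 after rounding to a whole number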;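 note: rat C6 glioma host cells with rolipram phosphodiesterase inhibitor present; the protocol text gives 20 µM as final concentration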
# NPY-Y1 ant conf: NPY-Y1 receptor antagonists, retest of hits, confirmation, HEK293-CNG cells, membrane potential fluorescence, triplicate. cAMP; NPY challenge against isoproterenol-raised cAMP. shares compounds with NPY Y1 blocker. 1,200 tested, 21% active. inhibition, % at 3.6 µM; in the data active = inhibition above about 20%;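 note: 0% = vehicle with agonist plus stimulus and 100% = stimulus alone without agonist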
# NPY2 antag ctr: NPY-Y2 receptor antagonists, selectivity check, confirmation, counter-screen for NPY-Y1 antagonist project, HEK293-CNG cells, membrane potential fluorescence, triplicate | antagonism; cells given NPY, then isoproterenol | AID 1255, 2008 | 1,200 tested, 28% active | inhibition, % at 3.6 µM | shares compounds with NPY Y1 blocker;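 note: 0% = DMSO with agonist challenge and 100% = reference antagonist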
# Active calls of the source: *; nt = no result given; ! = a repeat was not active. Cut-off read from the data, not from the text of the source, unless noted: active = inhibition above about 17%; inactive = the rest.
SMILES,NPY Y2 blocker,NPY2 pot ag,EP2 modulator,NPY Y1 blocker,NPY-Y1 PAM-ag,PGE2 EP2 inh,NPY-Y1 ant conf,NPY2 antag ctr
COc1ccc(CN(Cc2ccncc2)Cc2ccc(C)cc2)cc1Cn1cccn1,nt,nt,31.5,nt,nt,3.1,nt,nt
Cc1onc(-c2ccccc2)c1NC(=O)Nc1c(-c2ccccc2)noc1C,nt,5.5,24.4,30.5*,12.6,4.1,6.6,1.8
O=c1[nH]c(CSc2nnc(-c3ccccc3)n2C2CCCCC2)nc2ccccc12,0.4,10.4,26.0,29.9*,-3.8,7.3,-2.2,0.5
CCOc1cccc(C(=O)Nc2nc3ccc(OC)cc3s2)c1,nt,nt,6.8,nt,nt,8.0,nt,nt
COC(=O)c1sccc1NC(=O)/C=C/c1c(Cl)cccc1Cl,1.2,-5.1,28.4,3.3,-0.9,20.9,nt,nt
Cc1ccc(SCCC(=O)OCC(=O)NCC2CCCCC2)cc1,nt,-35.8,0.3,36.0*,-64.4,1.8,13.7,9.2
C=CCNc1nc(SCC=C)nc2ccsc12,0.8,-7.5,25.2,6.7,13.9,nt,nt,nt
CCOC(=O)c1c(CNCCN(CC)CC)n(C)c2cc(Br)c(OC)cc12,12.8,-26.9,-11.2,26.8*,-17.5,16.8,11.4,15.2
CC1CC1c1ccc(/C=C(\C#N)C(=O)Nc2ccccc2Cl)o1 (centres undefined),5.2,-3.3,44.2,23.3*,-2.2,9.9,11.3,8.0
COc1ccc(Cc2noc(CN3CCN(C4CCc5ccccc5C4)CC3)n2)cc1OC (centres undefined),nt,-21.6,-3.9,10.2,-5.9,4.7,nt,nt
CCOc1ccc(Cc2nccc3cc(OCC)c(OCC)cc23)cc1OCC,nt,nt,46.5,nt,nt,5.7,nt,nt
O=Cc1cn(-c2ccccc2)nc1-c1cc2cc(O)ccc2oc1=O,11.0,-22.0,-1.1,21.6*,-54.1,8.7,19.2,14.2
CC1(C)CC(=O)C2=C(C1)OC(N)=C(C#N)C2c1cn(Cc2ccc(F)cc2)c2ccccc12 (centres undefined),nt,nt,28.7,nt,nt,12.3,nt,nt
O=C(CCc1ccccc1)N1CCC[C@@H]1Cn1nc(-c2cccs2)ccc1=O,nt,nt,-36.5,nt,nt,10.1,nt,nt
CC(=O)N(Cc1ccc(Br)cc1)c1cccc(C)c1C,nt,2.0,-2.1,33.5*,-11.1,1.1,1.4,5.3
CCCc1nn(CC(=O)NCCCn2ccc(C)n2)c(=O)c2cc3ccsc3n12,nt,nt,-3.2,nt,nt,nt,nt,nt
CC1(C)Cc2ccccc2-c2nnc(SCC(=O)OC3CCCCC3)n21,nt,nt,-39.9,nt,nt,10.3,nt,nt
COc1cc2c(cc1Cl)/C(=C\CCN(C)C)c1ccccc1S2,11.3,-18.7,-47.0,29.1*,-36.7,8.4,13.1,17.7*
C[N+](C)(C)CCOC(=O)CCC(=O)OCC[N+](C)(C)C,nt,nt,12.6,nt,nt,7.5,nt,nt
CN1CCN(C(=O)c2ccccc2-c2nc(-c3ccccc3)no2)CC1,3.5,9.2,32.3,28.4*,13.8,4.8,-0.4,1.5
Cc1cccc(OCc2n[nH]c(=S)n2C)c1C,nt,nt,10.1,nt,nt,5.0,nt,nt
O=C1C=C(c2ccccc2)CC(/C=C/c2ccccc2)C1 (centres undefined),8.8,3.7,15.1,23.5*,-38.2,9.1,16.3,10.1
CC(=O)OCC[N+](C)(C)C,2.9,-19.8,-5.0,26.8*,-75.1,13.3,29.4*,17.5*!
CCN(CC)CC(=O)Nc1cc(N(C)C)nc2ccccc12,nt,-0.8,-12.8,nt,-12.9,9.1,nt,nt
CCC(C)N1C(=O)CN(C2CCCCCC2)C(=O)C1c1ccccc1F (centres undefined),nt,-29.7,-28.0,24.3*,-25.6,4.5,5.8,13.3
SMILES,NPY Y2 blocker,NPY2 pot ag,EP2 modulator,NPY Y1 blocker,NPY-Y1 PAM-ag,PGE2 EP2 inh,NPY-Y1 ant conf,NPY2 antag ctr
CN(C)CCn1c(=N)n(CC(O)c2ccc(Cl)c(Cl)c2)c2ccccc21 (centres undefined),nt,-32.9,-49.5,22.7*,-15.9,6.1,15.6,29.4*
O=C(Nc1cccnc1)c1cc(-c2ccccc2)on1,5.6,-18.7,-17.8,4.4,-15.8,20.5,nt,nt
CCOc1ccc(NC(=O)CSc2nnc(C)n2C2CCCCC2)cc1,nt,nt,-27.7,nt,nt,20.8,nt,nt
CCN(CC)S(=O)(=O)c1cccc(NC(=O)c2ccc(C#N)cc2)c1,nt,-23.5,-34.9,22.2*,-13.6,1.1,-0.7,2.7
Clc1ccc(-n2cccc2CN2CCc3c([nH]c4ccccc34)C2c2ccccn2)nc1 (centres undefined),nt,-13.3,-11.2,25.7*,-17.0,6.0,6.0,9.4
CC(C)N(C(=O)Cn1nc2c3ccccc3nc(C3CC3)n2c1=O)C(C)C,nt,nt,-39.1,nt,nt,1.4,nt,nt
CCN(C(=O)c1ccc(C(C)(C)C)cc1)c1nnc(Cn2nnc3ccccc32)s1,4.5,-64.2,23.0,31.1*,-99.1,21.7,40.5*,16.4
CCOc1ccc2ncc(S(=O)(=O)c3ccccc3)c(N3CCN(c4ccc(OC)cc4)CC3)c2c1,1.3,3.8,38.0,0.2,-2.1,3.4,nt,nt
Cc1ccc(CNc2ccc(Cl)cc2[N+](=O)[O-])cc1,5.4,-18.1,15.5,24.3*,-18.2,nt,7.8,12.5
CCc1ccc(/C=C\C(=O)N2CCc3ccccc3C2)cc1,11.3,-27.7,-30.6,21.2*,-21.2,nt,9.2,10.3
Cc1ccc(C)c(N2CCN(C(=O)C(Cc3ccccc3)n3cccc3)CC2)c1 (centres undefined),12.7,-26.7,37.4,24.9*,-23.5,11.2,10.7,15.0
Cc1cc2oc(C(=O)NCc3ccc4c(c3)OCO4)c(C)c2cc1C,15.1,-32.3,-17.2,27.7*,-73.9,13.4,23.3*,18.4*
Cc1oc(-c2ccccc2)nc1Cn1cccc1C1=NC(c2ccccc2)CO1 (centres undefined),9.7,0.0,22.8,21.6*,18.4,10.1,21.3*,23.9*
Cc1c(OCc2ccccc2)cccc1OCc1ccccc1,9.3,0.7,24.2,11.7,-28.6,10.3,nt,nt
O=C(C1CC1)N(CCN(Cc1ccccc1)C(=O)C1CC1)Cc1ccccc1,15.5,-8.7,17.1,54.6*,-25.5,nt,39.6*,24.2*

# Compound activity deposited in PubChem BioAssay by several laboratories.
